# What was measured:
# [1] = system: SF-539; experiment: Cytotoxicity against human CNSSF-539 cancer cell lines.; assay type: functional
# [2] = system: UACC-62; experiment: Cytotoxicity against human melanoma UACC-62 cancer cell lines.; assay type: functional
# [3] = molecular target: T1, DNA topoisomerase 1 (Homo sapiens) (UniProt P11387); experiment: Inhibitory activity against DNA topoisomerase I; greater activity than the parent compound 1
# T1 sequence (whole entry): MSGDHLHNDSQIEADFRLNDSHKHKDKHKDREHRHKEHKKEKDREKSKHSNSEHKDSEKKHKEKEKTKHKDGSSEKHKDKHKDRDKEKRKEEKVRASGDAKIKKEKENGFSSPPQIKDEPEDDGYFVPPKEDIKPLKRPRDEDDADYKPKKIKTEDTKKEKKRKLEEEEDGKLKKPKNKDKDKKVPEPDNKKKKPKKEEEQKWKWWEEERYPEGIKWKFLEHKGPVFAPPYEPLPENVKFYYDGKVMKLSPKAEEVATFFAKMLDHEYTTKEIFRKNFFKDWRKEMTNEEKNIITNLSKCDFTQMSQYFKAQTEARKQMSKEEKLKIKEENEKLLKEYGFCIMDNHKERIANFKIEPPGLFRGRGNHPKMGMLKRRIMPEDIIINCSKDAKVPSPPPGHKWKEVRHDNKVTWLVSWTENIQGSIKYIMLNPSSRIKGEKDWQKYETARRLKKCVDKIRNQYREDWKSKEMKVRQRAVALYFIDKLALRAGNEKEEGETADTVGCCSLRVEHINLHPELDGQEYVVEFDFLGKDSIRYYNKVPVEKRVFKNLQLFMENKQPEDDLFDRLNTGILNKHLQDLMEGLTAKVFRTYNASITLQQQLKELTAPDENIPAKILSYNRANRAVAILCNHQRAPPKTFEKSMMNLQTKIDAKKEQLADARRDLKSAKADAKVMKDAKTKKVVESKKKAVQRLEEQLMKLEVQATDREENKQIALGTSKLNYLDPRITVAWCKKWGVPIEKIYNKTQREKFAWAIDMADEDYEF
# [4] = system: SN12C; experiment: Cytotoxicity against human renal SN12C cancer cell lines.; assay type: functional
# [5] = system: MDA-MB-435; experiment: Cytotoxicity against human breast […] cancer cell lines.; assay type: functional
# [6] = system: OVCAR-3; experiment: Cytotoxicity against human ovarian OVCAR-3 cancer cell lines.; assay type: functional
# [7] = system: Panel (Carcinoma cell lines); experiment: Mean graph midpoint for growth inhibition of all human cancer cell lines.; assay type: functional; design: unit: µM
# Method in brief: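 Mean graph midpoint from the NCI screen, about 55 human cancer cell lines, test range 10^-8 to 10^-4 M. Computed as the average GI50 across all lines tested, with GI50 values below or above the range set to 10^-8 M or 10^-4 M.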
# [8] = system: DU-145; experiment: Cytotoxicity against human prostate DU-145 cancer cell lines.; assay type: functional
# [9] = system: HOP-62; experiment: Cytotoxicity was determined in human lung HOP-62 cancer cell lines; assay type: functional
# [10] = system: HCT-116; experiment: Cytotoxicity against human colon HCT116 cancer cell lines.; assay type: functional
# [11] = molecular target: T1, DNA topoisomerase 1 (Homo sapiens); experiment: Compound was tested for its inhibitory activity against DNA topoisomerase I; No activity
Activity [3],Activity [11],SMILES,GI50 [1] [nM],GI50 [2] [nM],GI50 [4] [nM],GI50 [5] [nM],GI50 [6] [nM],MGM [7],GI50 [8] [nM],GI50 [9] [nM],GI50 [10] [nM]
greater activity than compound 1,–,COc1cc2c3c(n(CCCNCCCN)c(=O)c2cc1OC)-c1cc2c(cc1C3=O)OCO2,1200,3400,2300,2500,3100,3.2,3100,1600,1300
greater activity than compound 1,–,COc1cc2c3c(n(CCCNCC(OC)OC)c(=O)c2cc1OC)-c1cc2c(cc1C3=O)OCO2,6700,2860,–,10800,6900,2.1,540,450,180
greater activity than compound 1,–,COc1cc2c3c(n(CCCNCCNCCN)c(=O)c2cc1OC)-c1cc2c(cc1C3=O)OCO2.Cl.Cl.Cl,550,2600,2500,2700,1700,2.4,1200,2800,900
greater activity than compound 1,–,COc1cc2c3c(n(CCCNCCN)c(=O)c2cc1OC)-c1cc2c(cc1C3=O)OCO2.Cl.Cl,430,650,370,1600,700,0.88,720,380,560
greater activity than compound 1,–,COc1cc2c3c(n(CCCOC(=O)C(F)(F)F)c(=O)c2cc1OC)-c1cc2c(cc1C3=O)OCO2,< 10,< 10,< 10,30,70,0.15,660,< 10,18
greater activity than compound 1,–,COc1cc2c3c(n(CCCNCCCNCCN)c(=O)c2cc1OC)-c1cc2c(cc1C3=O)OCO2.Cl.Cl.Cl,38000,37000,20000,38000,20000,41,52000,–,23000
greater activity than compound 1,–,COc1cc2c3c(n(CCCN(C)C)c(=O)c2cc1OC)-c1cc2c(cc1C3=O)OCO2,190,540,900,650,1400,0.35,140,18,120
greater activity than compound 1,–,COc1cc2c3c(n(CCN)c(=O)c2cc1OC)-c1cc2c(cc1C3=O)OCO2.Cl,1300,140,360,–,860,0.34,400,580,68

# Second part, the compound before the results:
SMILES,Activity [3],Activity [11],GI50 [1] [nM],GI50 [2] [nM],GI50 [4] [nM],GI50 [5] [nM],GI50 [6] [nM],MGM [7],GI50 [8] [nM],GI50 [9] [nM],GI50 [10] [nM]
COc1cc2c3c(n(CCN(C)C)c(=O)c2cc1OC)-c1cc2c(cc1C3=O)OCO2.O=CO,–,–,900,1200,4400,6100,10000,3.1,1900,1100,660
C[C@@]1(O)C(=O)OCc2c1cc1n(c2=O)Cc2cc3ccccc3nc2-1,greater activity than compound 1,–,< 10,< 10,20,40,220,0.04,< 10,< 10,30
COc1cc2c3c(n(CCCNCCCNCCCN)c(=O)c2cc1OC)-c1cc2c(cc1C3=O)OCO2.Cl.Cl.Cl,–,–,> 100000,44000,33000,68000,880,59,> 100000,–,43000
COc1cc2c3c(n(C)c(=O)c2cc1OC)-c1cc2c(cc1C3=O)OCO2,–,–,41000,4200,68000,96000,–,20,37000,1300,35000
COc1cc2c3c(n(CCCN(CCO)CCO)c(=O)c2cc1OC)-c1cc2c(cc1C3=O)OCO2.Cl,–,–,< 10,< 10,< 10,80,130,0.07,< 10,< 10,< 10
COc1cc2c3c(n(CCCNCCNCCCN)c(=O)c2cc1OC)-c1cc2c(cc1C3=O)OCO2.Cl.Cl.Cl,–,–,8600,1900,1700,3400,8100,3,4600,2900,1300
COc1cc2c3c(n(CCCNCCCNCCCNCCCN)c(=O)c2cc1OC)-c1cc2c(cc1C3=O)OCO2.Cl.Cl.Cl.Cl,–,No activity,–,1700,1600,1400,1600,2,1400,3000,1500

# — ChEMBL document CHEMBL1145941, “Design, synthesis, and biological evaluation of indenoisoquinoline topoisomerase I inhibitors featuring polyamine side chains on the lactam nitrogen” (2003)
